PostGolgi yeast = phenotypic screen on post-Golgi transport, primary screen | post-Golgi transport phenotypic cell assay | inhibition, % at 10 µM | 98,000 tested, 0.9% active;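 also: yeast cells grown in 1536-well plates; yeast grown about 18 h at 30C before absorbance read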
Ecoli WT expand = growth inhibitors of wild-type E. coli, primary screen, strain BW25113, expanded library, OD600 | OD600 absorbance | growth inhibition, % at 100 µM | 98,000 tested, 0.15% active;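 active = growth inhibition above about 50% at one test dose, limit read from the data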;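 also: growth measured after 20 h incubation at 37 °C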
tolC growth inh = growth inhibitors of E. coli tolC mutant, primary screen, strain BW25113 ΔtolC::kan, 384-well | growth inhibition, % at 10 µM (by protocol) | 65,000 tested, 2.2% active | OD615;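 active = growth inhibition at or above a cutoff equal to the mean over every tested compound plus 3 SD, cut at about 60% in these data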;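 also: growth measured after 20 h incubation at 37 °C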
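Doses: one dose of 10 µM final / Material: E. coli BW25113 ΔtolC::kan, tolC deletion mutant strain / Buffer or medium: LB with kanamycin 50 µg/mL / Evaluation: percent growth inhibition / Detection: optical density read at 615 nm / Incubation: 37 °C, 20 h exposure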
PostGolgi ctrl = growth inhibition of yeast control strain, primary screen, counter-screen for post-Golgi transport modulator project; efflux-deficient yeast background strain, growth absorbance A615, 16 h; inhibition, % at 10 µM; 98,000 tested, 5% active; AID 738, 2007
* marks the source's active call; other numbers are inactive results; · = no result shown. Most compounds without a hit are left out; they make up all but 6.3% or so of the library. Rule as the data show it, unless noted: active = inhibition above about 30%; inactive = the rest.

SMILES	PostGolgi yeast	Ecoli WT expand	tolC growth inh	PostGolgi ctrl
CCOC(=O)N1CCc2c(sc(NC(=O)c3ccc(S(=O)(=O)N4CCCC4)cc3)c2C#N)C1	6.9	0.0	26.9	10.4
CCc1ccc(NS(=O)(=O)c2ccc(OC)c(C)c2)cc1	-9.5	-3.0	·	35.5*
Cc1ccccc1C1C(C#N)=C2N=C(N)c3c(sc4c3CCCCC4)N2C2=C1C(=O)CCC2 (stereo unspecified)	-3.5	-7.0	·	-0.8
N#CC1=C(N)NC(SCc2ccc(F)cc2)=C(C#N)C12CCCCC2	99.3*	16.0	3.8	67.7*
CC(=O)CC(=O)Nc1cccc2c1CCCC2	3.0	9.0	-1.3	4.3
CCN(CC)S(=O)(=O)c1cccc(-c2nnc(C(=O)c3ccc(C(F)(F)F)cc3)o2)c1	-12.4	-12.0	-8.0	-1.8
CCN(CCCNS(=O)(=O)c1ccc2c(c1)CCN2C(C)=O)c1cccc(C)c1	4.4	-10.0	26.8	12.4
CCn1cc(C(=O)N2CCN(c3cccc(Cl)c3)CC2)c2cc(OC)c(OC)cc2c1=O	16.7	7.0	·	12.3
N#Cc1cc(C#N)c(N2CCN(c3ccccn3)CC2)nc1N	-6.9	8.0	·	6.7
O=c1c2cc3ccccc3n2cnn1Cc1ccccc1F	7.0	5.0	75.4*	19.9
Cc1ccc(S(=O)(=O)Nc2cccc(-c3cn4ccsc4n3)c2)cc1	-6.5	-2.0	82.9*	45.6*
COc1ccc(C(C)=O)cc1CSc1nc2cc(Cl)ccc2o1	-5.8	-14.0	·	47.3*
CN(C)S(=O)(=O)c1cccc(NC(=S)Nc2cc(Cl)cc(Cl)c2)c1	97.1*	31.0	·	84.1*
COc1cc(-c2nnc3sc(Cc4ccc(Cl)cc4)nn23)cc(OC)c1OC	·	·	1.5	·
CCC(C)C(NS(=O)(=O)c1ccc(C)cc1)C(=O)Oc1ccc2c3c(c(=O)oc2c1)CCC3 (stereo unspecified)	5.5	-5.0	·	33.1*
Cc1ccc(SCC(=O)N(Cc2nc(-c3ccccc3)no2)C(C)C)cc1	-4.7	-4.0	73.5*	30.3*
CC(NC(=O)c1cc2ccccc2o1)c1cccs1 (stereo unspecified)	-6.0	-2.0	6.6	16.4
CCCc1n[nH]c2c1C(=O)C(C(=O)OC)C(C)(C)C2 (stereo unspecified)	29.2	-5.0	-14.8	-7.8
Cc1ccc(Cl)cc1NC(=O)CC(O)(C(F)(F)F)C(F)(F)F	8.8	31.0	98.9*	28.4
O=C(Nc1nc(-c2ccccc2)cs1)C1CCCO1 (stereo unspecified)	-3.5	5.0	0.3	-5.7
COc1ccc(CN(C(=O)CSc2nnc(-c3ccccc3F)o2)c2ccc(F)cc2)cc1	25.7	-15.0	21.3	13.4
CCCOc1ccc(-c2nnc(-c3ccco3)o2)cc1	2.0	1.0	15.2	-1.3
CCSC1=NC2(CCCCC2)Nc2sc3c(c21)CCCC3	11.0	8.0	·	17.2
CC/C(=C\C(=O)c1ccncc1)Nc1ccc(Br)cc1	34.4*	8.0	·	37.5*
CC(C)(C)c1ccc(OCc2nc(-c3ccccn3)no2)c(Br)c1	-0.8	3.0	100.0*	31.9*
SMILES	PostGolgi yeast	Ecoli WT expand	tolC growth inh	PostGolgi ctrl
Cn1c(=O)c2c(nc(NCc3ccccc3)n2CCCc2ccccc2)n(C)c1=O	-2.9	-12.0	9.2	23.8
Cc1c(-c2nc(N)nc(Nc3ccc(F)cc3)n2)oc2ccccc12	7.3	-8.0	-1.8	39.9*
O=C(Nc1sc2c(c1C(=O)O)CCC2)c1cccs1	-4.9	-3.0	76.1*	1.8
Cc1cccc(NS(=O)(=O)c2ccc(C3CCCCC3)cc2)c1	-5.5	-7.0	·	49.9*
CCOC(=O)C1CCN(C(=O)C2CC(=O)N(c3ccc(C)cc3)C2)CC1 (stereo unspecified)	-0.8	6.0	-15.5	24.8
CCC(CC)C(=O)Nc1cc(C)c2c(=O)oc3ccccc3c2n1	29.1	-3.0	8.6	33.9*
Cc1csc(=Nc2ccc(S(=O)(=O)N3CCOCC3)cc2)n1Cc1ccco1	-0.9	-12.0	8.8	44.4*
CCCCCCN=CC1=C(O)C(C(=O)OC)C(C)(C)CC1=O (stereo unspecified)	2.0	3.0	-0.8	10.5
Cc1ccc(N2CCN(C(=O)c3ccccc3)CC2)c(C)c1	3.4	7.0	19.1	14.9
CC(=O)c1sc(NC(=O)C2(F)C(F)(F)C(F)(F)C(F)(F)C(F)(F)C2(F)F)nc1C	-0.9	8.0	100.0*	21.9
O=S(=O)(Nc1cccc(-c2cn3ccsc3n2)c1)c1ccc(F)cc1	-3.6	1.0	6.9	40.3*
Cc1nn(CC#N)c(=O)n1-c1ccccc1	-13.8	-1.0	·	-2.5
N#Cc1nc(Cc2ccccc2)oc1NCc1ccccc1Cl	17.2	30.0	92.6*	46.0*
CCc1ccccc1NC(=O)Cn1nc(C(F)(F)F)cc1C1CC1	1.3	-1.0	·	17.4
CCCCN(CCCC)C(=O)CSc1nnc2n(C)c(=O)c3c4c(sc3n12)CCCC4	3.8	-4.0	3.9	33.8*
COCCOC(=O)c1c(C)oc2ccc(OC(=O)c3cccs3)cc12	-2.6	-6.0	40.3	13.3
O=C(OCC(=O)N1CCN(C(=O)c2ccco2)CC1)c1cc(-c2ccc(F)cc2)nc2ccccc12	47.3*	-6.0	11.0	73.2*
O=C(CSC1=NCCS1)Nc1ccnc2ccccc12	-4.3	4.0	6.1	-4.3
Cc1cc(C)nc(SCc2nnc(SCc3ccccc3Cl)o2)n1	9.1	-2.0	7.8	16.6
O=C(COC(=O)c1ccccc1Nc1ccccc1)NCc1ccco1	-4.9	-10.0	-1.0	31.6*
O=S(=O)(Nc1ccc(S(=O)(=O)N2CCCCC2)cc1)c1ccc(Br)s1	-2.0	0.0	84.5*	12.4
O=[N+]([O-])c1ccc(N/N=C/c2c[nH]c3ccccc23)cc1	98.7*	-11.0	·	91.0*
CC(C)CCCC(C)NS(=O)(=O)Cc1ccccc1 (stereo unspecified)	0.7	5.0	·	11.6
COc1ccc(C2C(C#N)=C(N)SC(N)=C2C#N)cc1OC	0.8	6.0	5.2	2.6
C=CCSc1nnc2nc3[nH]c4c(C)cccc4c3nn12	9.6	-14.0	·	27.9
SMILES	PostGolgi yeast	Ecoli WT expand	tolC growth inh	PostGolgi ctrl
CCOC(=O)c1sc2c(c1C)C(c1cccs1)C1=C(CCCC1=O)N2 (stereo unspecified)	6.9	-7.0	80.0*	18.3
Cc1ccc(NCc2nnc(SCc3ccc(C#N)cc3)n2Cc2ccco2)c(C)c1	49.5*	-18.0	61.0*	39.9*
COc1ccc(CN(C(=O)Cc2cccs2)C(C(=O)NC2CCCC2)c2ccncc2)cc1 (stereo unspecified)	38.3*	3.0	·	2.2
COC(=O)CNC(=O)CN1C(=O)N(c2cccc(Cl)c2)C(N(O)C(=O)Nc2cccc(Cl)c2)C1(C)C (stereo unspecified)	18.7	-3.0	·	-1.4
Cc1nn(CCC(=O)NNC(=S)NCC(C)C)c(C)c1Br	6.7	1.0	·	2.2
COc1ccccc1N1CCN(C(=O)c2ccccc2Oc2ccccc2)CC1	-0.2	3.0	15.0	8.3
COc1ccc(Cn2c(SCc3cc(C)ccc3C)nc3cc(OC)c(OC)cc3c2=N)cc1	75.8*	6.0	·	62.6*
Cc1ccc(NC(=O)c2cc([N+](=O)[O-])ccc2NCc2cccnc2)cc1Cl	22.5	-8.0	·	30.9*
CC(C)CC(c1nnnn1CC1CCCO1)N1CCN(c2cccc(Cl)c2)CC1 (stereo unspecified)	3.8	7.0	-12.3	33.7*
CCOC(=O)c1cnc(-n2nc(C)cc2C)nc1NC	4.4	12.0	56.3	-3.1
c1ccc(-n2nnnc2NC2CCCCC2)cc1	0.9	3.0	·	0.0
Cc1ccc(-c2nc(CS(=O)CC(=O)NC3CCC(C)CC3)c(C)o2)cc1 (stereo unspecified)	-13.9	0.0	3.4	8.3
Cc1cccc(S(=O)(=O)c2c(N)n(/N=C/c3ccco3)c3nc4ccccc4nc23)c1	5.7	-10.0	12.1	32.4*

Bioassay records deposited in PubChem BioAssay by SRMLSC.
